Assay results as given in ChEMBL document CHEMBL5096213 (Bioorg Med Chem, 2022).

How the values were obtained:
[1] = test system: Mycobacterium tuberculosis; test: Binding affinity to Mycobacterium tuberculosis PanD assessed as change in entropy by isothermal titration calorimetry
How it was run: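 Mtb PanD (100 μM) in 50 mM Tris pH 7.5 titrated with 2 mM ligand by ITC at 20 °C. Buffer-versus-compound control heats subtracted. Isotherm fitted by least squares to a single-site binding model, which yields the thermodynamic parameters.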

[2] = Cytotoxicity against African green monkey Vero cells assessed as cell viability at 1.5 mM incubated for 24 hrs by XTT assay; type: toxicity, cell-based; details: chlorocebus sabaeus, read-out: Activity
How it was run: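 Vero cells in EMEM with 10% FBS and penicillin/streptomycin were seeded at 500–1000 cells/well. They were dosed from DMSO stocks (final DMSO 0.5%) over 20 μM to 1.5 mM and incubated 24 h at 37 °C, 10% CO2. XTT was added 2 h before read-out at 450 nm, with 660 nm background. Viability was blank-subtracted and normalized to DMSO-only wells as 100%. Values are the mean of two technical replicates.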

[3] = Binding affinity to Mycobacterium tuberculosis PanD assessed as dissociation constant by isothermal titration calorimetry
How it was run: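 ITC at 20 °C, 100 μM Mtb PanD titrated with 2 mM ligand, after desalting into 50 mM Tris pH 7.5. Buffer-versus-compound heats subtracted. KD obtained by least-squares fit of the binding isotherm to a single-site model.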

| SMILES | TdeltaS [1] [kcal/mol] | viability at 24 h, 1500 µM [2] [%] | Kd [3] [µM] |
| --- | --- | --- | --- |
| O=C(O)c1cnccn1 [PYRAZINOIC ACID] | 3 |  |  |
| CCCNc1nccnc1C(=O)O | -5.7 | 50 | 7 |
| CC(C)Nc1nccnc1C(=O)O |  | 50 | > 100 |
| Nc1cnc(C(=O)O)cn1 | 0.6 | 50 | 37 |
| O=C(O)c1nccnc1Nc1ccccc1 | -2.5 |  | 47 |
| O=C(O)c1nccnc1NCc1ccccc1 |  | 50 |  |
| Nc1nccnc1C(=O)O | -0.7 | 50 | 40 |
